Compound activity as filed in PubChem.
MITF act: increases MITF-driven TRPM1 promoter luciferase signal; activation, % at 12.5 µM; 0.75% of 300,000 active; SK-MEL-5 TRPM1-promoter luciferase, 24 h; % of positive control, neutral wells = 0;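 active means mean activation of at least 80% with every replicate also reaching 80%; inconclusive means mean reaches 80% but some replicate falls short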;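 further: 0% = neutral control wells and 100% = parthenolide positive control wells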
HIV Env fusion: HIV envelope-mediated fusion inhibition; HeLa-JRFL Env/CEM21 cell fusion, luciferase; inhibition, % at 12.3 µM; 1.1% of 360,000 active;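 active means mean replicate inhibition score of at least 50 and every replicate individually at or above 50; inconclusive means only one of the two criteria met; inactive means mean below 50 and not all replicates reaching 50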;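 further: 0% = plate neutral controls and 100% = maraviroc near 300 nM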
esBAF inh: inhibitors of esBAF chromatin remodeling in mouse ES cells; Bmi1-luciferase knock-in reporter, 24 h; 100% = twice the neutral-well signal; reporter increase, % at 12.5 µM; 2% of 350,000 active; AID 602393; in the data active means activation above about 40%; inconclusive means no clear call, values can overlap the other calls;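 further: 0% = median of the plate's neutral control wells and 100% = double that signal; a rise in the Bmi1 reporter signal indicates esBAF inhibition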
Wnt bcat act: activators of Wnt/beta-catenin signaling | AID 743398 | 1.2% of 300,000 active | Wnt/beta-catenin reporter cell assay, activator, plate reader | activation, % at 9.35 µM; in the data active means activation above about 30%, passing the limit was not always enough; inconclusive means no clear call, values can overlap the other calls;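 further: 0% = neutral control wells and 100% = positive control wells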
Cneo AK release: Cryptococcus neoformans lysis via adenylate kinase release; C. neoformans lysis, adenylate kinase release luminescence, 4 h; normalised: neutral wells 0, clomiphene wells 100; lysis activity, % at 15 µM; 0.2% of 360,000 active;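 active means mean lysis activity across replicates of at least 80%, whatever share of replicates individually reach that level; inactive means mean lysis activity below 80%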
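Assay system: log-phase C. neoformans yeast / Quantity: yeast cell density of 5 × 10^6 cells/mL / Medium: fresh YPD growth medium / Compound: single dose / Timing: static 4 h at 37 °C with compound, 1 h detection / Measured by: adenylate kinase release luminescence / Read-out: lysis from increased AK signal / Benchmarks: Clomiphene as positive lysis control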
ERAP1 inh: inhibitors of human ERAP1 aminopeptidase. Q9NZ08. recombinant ERAP1, Leu-AMC fluorescence, 60 min. inhibition, % at 10.7 µM. 0.15% of 340,000 active. AID 652197;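 active means mean replicate inhibition of at least 30%, or all replicates individually reaching that 30% level; inactive means mean below 30% and not every replicate reaching it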;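 further: 0% = neutral control wells and 100% = L-leucinethiol positive control wells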
Numbers without * were called inactive; ? = inconclusive; / = no result shown; ! = repeats disagree; [ ] = remark or other dose. Shown are actives, neighbours in structure and some others; about 3.5% of the full set was active somewhere.

SMILES	MITF act	HIV Env fusion	esBAF inh	Wnt bcat act	Cneo AK release	ERAP1 inh
CC(C)=CCNc1ncnc2c1c(C#N)cn2C1OC(CO)C(O)C1O (stereo unspecified)	2	58*	/	-15	/	-4
C[C@@H]1CN([C@H](C)CO)C(=O)c2cccc(NC(=O)Nc3ccc(C(F)(F)F)cc3)c2O[C@H]1CN(C)C(=O)Nc1cccc2ccccc12	/	78*[16.7 µM]	7	/	0	-1
C[C@@H]1CN([C@@H](C)CO)C(=O)c2cc(NC(=O)C3CCCCC3)ccc2O[C@@H](C)CCCCO[C@H]1CN(C)C	/	-19[16.7 µM]	-3	/	/	/
CO[C@H]1CN(C)C(=O)c2ccc(NC(=O)Nc3ccccc3F)cc2OC[C@@H](C)N(C)C[C@H]1C	/	/	-2	/	47	0
Cc1cccc(-n2c(C)cc(C=C(C#N)C#N)c2C)c1	-3	36	/	/	0	/
O=C(C[C@@H]1C[C@H]2c3cc(NC(=O)C4CCOCC4)ccc3O[C@H]2[C@H](CO)O1)NCC1CC1	/	9[16.7 µM]	4	/	7	1
Cc1ccc(C(=O)COC(=O)c2cc(=O)[nH]c3ccccc23)cc1C	50	-12	88*	7	-4	6
Cc1cccc(NC(=S)NNC(=O)c2csc(C(C)C)c2)c1	/	-131	6	50*	4	/
CCCNC(=O)N1[C@@H]2CN(C(=O)c3ccc(F)cc3)c3ccccc3[C@@H]2[C@@H]1CO	/	/	-4	/	56	3
C[C@@H]1CCCCO[C@H](CN(C)C(=O)CCCN(C)C)[C@H](C)CN([C@H](C)CO)C(=O)c2cc(NS(C)(=O)=O)ccc2O1	/	3[16.7 µM]	-2	/	/	/
COc1ccc(/C=C2\SC(=O)N(CCC(=O)Nc3ccccc3)C2=O)cc1OC	-5	-20	/	/	/	/
COc1ccccc1-c1cccc(-c2nc(C(=O)Nc3nccs3)cc3c2[C@@H](CCO)N(C(=O)CC2CC2)C3)c1	/	5	/	-1	/	45*
Cc1ccc(-c2nnc(-c3cccc(Br)c3)o2)cc1	53	-136	/	52*	-4	/
Cc1cnc2c(N)cc(C)c(C)c2c1	/	77*	4	-4	7	0
O=C(Nc1cccc(-c2ccc(N3CCOCC3)nn2)c1)c1ccc(F)cc1F	?	-23	/	19	-1	1
CC(=O)Nc1ccc(C(=O)c2ccccc2)cc1	7	/	9	/	0	/
CN1[C@@H]2c3ccc(-c4cccnc4)c(=O)n3C[C@@H]2[C@@H](CO)[C@@H]1C(=O)N1CCc2ccccc2C1	/	/	-2	/	113*	-5
COc1ccc(CC(=O)Nc2cccc(S(=O)(=O)N3CCCCCC3)c2)cc1OC	-27	68*	/	-9	1	/
Fc1ccccc1/C=N/Nc1ncnc2ccccc12	16	-58	/	20	/	5
CCS(=O)(=O)Nc1ccc2c(c1)C(=O)N(C)C[C@H](OC)[C@@H](C)CN(C(=O)C1CC1)[C@@H](C)CO2	/	/	-2	/	-3	2
C[C@@]12C(=O)N(Cc3ccccc3)CC(=O)N1[C@H]1c3ccccc3OC[C@@H]1[C@@H]2c1ccccc1	12	104*	4	-2	-1	-2
N/C(=N\OC(=O)CC1CCCCC1)c1ccc(Cl)cc1	28	6	41*	22	1	-4
CCOC(=O)Nc1sc2c(c1C#N)CCCC2	91*	/	-8	/	-1	2
O=C(C[C@H]1CC[C@H](NC(=O)Cc2ccccn2)[C@@H](CO)O1)NCCc1ccncc1	/	-17[16.7 µM]	-4	/	-19	/
COc1ccc(-c2ccc(C(C)=O)cc2)cc1[C@H]1[C@H]2C=CC[C@@H](C)[C@@H]2C(=O)N1Cc1ccccc1	21	26	-2	3	5	/
SMILES	MITF act	HIV Env fusion	esBAF inh	Wnt bcat act	Cneo AK release	ERAP1 inh
COc1ccc(N(C(=O)CCl)C(C(=O)NCCc2ccccc2)c2cccs2)cc1Cl (stereo unspecified)	-85	42	/	1	/	2
O=[N+]([O-])c1ccc(CSc2nc3ccccc3[nH]2)cc1	?	-60	72*	21	-8	0
COc1ccc(S(=O)(=O)N(C)C[C@@H]2OCCCC[C@H](C)Oc3ccc(NC(=O)NC(C)C)cc3C(=O)N([C@H](C)CO)C[C@@H]2C)cc1	/	-11[16.7 µM]	5	/	-4	-1
CO[C@@H](C(=O)N(C)C[C@H]1OCc2ccccc2-c2c(n(C)c3ccccc23)C(=O)N([C@H](C)CO)C[C@@H]1C)c1ccccc1	/	34[16.7 µM]	3	/	-2	-1
N/C(=N\OC(=O)c1cccs1)c1cccnc1	48	-46	?	11	/	-2
N#C[C@@H]1[C@H](c2ccc(C3=CCCCC3)cc2)[C@@H](CO)N1C(=O)CN1CCOCC1	/	31[16.7 µM]	-2	/	44	2
CN(C)C(=O)C[C@@H]1CC[C@H]2[C@@H](COC[C@@H](O)CN2S(=O)(=O)c2ccccc2Cl)O1	/	1[16.7 µM]	0	/	-3	2
CN(C(=O)Nc1ccccc1)C1CCCCC1	29	-10	34	6	2	0
Cc1cccc(OCc2nc(-c3nonc3N)no2)c1C	?	-165	?	62*	-2	/
Cc1cc(C)n(-c2ccc(C(=O)Nc3ccc4c(c3)OCO4)cc2)n1	64	/	68*	9	-7	/
Nc1c(Cl)cc2c(c1Br)Cc1ccccc1-2	-3	-4	16	14	-1	1
CNC(=O)COc1coc(CN2CCN(C(=O)c3ccco3)CC2)cc1=O	-2	5	-2	35*	0	0
COc1ccc(N2CCN(C(=O)Cc3nn(C)c(=O)c4ccccc34)CC2)cc1	/	61*	-5	/	0	/
C/C(=N\NC(=O)COc1ccc(C(C)(C)C)cc1)c1ccc(-n2ccnc2)cc1	64	-54	48*	/	-1	/
COc1ccc2[nH]c3c(NCCCOC(C)C)ncnc3c2c1	5	-58	/	31*	/	0
N#Cc1cc2cc3c(cc2nc1SCC(=O)N1CCOCC1)OCO3	/	-33	52*	?	0	-3
